Hits are enriched below; roughly 3.9% of the tested compounds scored in any of these assays.
CHOP inh: CHOP inhibition in unfolded protein response; CHO-K1 CHOP-promoter luciferase, tunicamycin-induced, 15-18 h; inhibition, % at 10 µM; 220,000 compounds, 3.8% hits;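 active = compounds that reduced the stress-induced luciferase reporter signal by more than about 70% of percent inhibition, limit read from the data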;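 note: 0% = tunicamycin plus vehicle and 100% = wells without tunicamycin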
CHOP UPR activ: apoptotic UPR (CHOP) activation. 330,000 compounds, 0.34% hits. activation, % at 10 µM. AID 449763. CHO-CHOP luciferase reporter, luminescence; percent of tunicamycin response over DMSO baseline;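 active = at 10 µM dose, activation of 40% or more, normalized to positive control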;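 note: 100% = tunicamycin at 10 µg/mL and 0% = DMSO alone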
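assay system = CHO CHOP reporter cells | amount = 500 CHO-CHOP cells per well | buffer or medium = F12 with 10% FBS | incubation = 16-18 h cell attachment, then 6 h compound exposure, 37 °C | detection = luminescence read with Steady-Glo | read-out = percent activation relative to tunicamycin control | controls = tunicamycin high control, DMSO low control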
Jurkat NFkB inh: inhibitors of the PMA/ionomycin-induced NF-kB reporter in Jurkat cells | 330,000 compounds, 0.53% hits | PMA/ionomycin-induced NF-kB luciferase reporter, luminescence | AID 435003 | inhibition, % at 4 µM; in the data active = inhibition above about 50%
Gli-Sufu antag: blocks Gli-Sufu signaling in a luciferase reporter. Sufu-KO-LIGHT fibroblasts, Gli luciferase reporter luminescence. 340,000 compounds, 0.74% hits. AID 588413. inhibition, % at 5 µM;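 active = inhibition above about 55%, limit read from the data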;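 note: 0% = DMSO-treated cells and 100% = wells with medium but no cells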
UPR XBP1 act: activators of adaptive arm of unfolded protein response (XBP1). CHO-XBP1 luciferase reporter, IRE1-XBP1 UPR activation, luminescence; percent of tunicamycin response, DMSO as zero. activation, % at 20 µM. 330,000 compounds, 0.33% hits;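 active = versus positive control, 20 µM dose yields 30% or more activation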;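 note: 100% = tunicamycin at 10 µg/mL and 0% = DMSO only wells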
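Material: CHO-XBP1 cells stably carrying IRE1-XBP1-driven luciferase reporter / Amount: 1000 cells per well / Compound: 20 µM, 1% DMSO / Times: 6 h treatment, 37 °C / Detection: luciferase luminescence / Measure: % activation of reporter signal versus tunicamycin and DMSO controls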
697 NFkB inh: inhibitors of the PMA/ionomycin-induced NF-kB reporter in 697 B cells | 330,000 compounds, 0.33% hits | inhibition, % at 4 µM | AID 435022 | 697 B-cell NF-kB luciferase reporter, 16 h; in the data active = inhibition above about 35%
The depositor's hits bear a star; nt = no result given.

SMILES | CHOP inh | CHOP UPR activ | Jurkat NFkB inh | Gli-Sufu antag | UPR XBP1 act | 697 NFkB inh
CC(=O)Nc1ccc(NC(=O)C(C)Sc2nnc(C3CC3)n2-c2ccccc2)cc1 (centres undefined) | nt | 0 | -7 | nt | -2 | 11
Cc1ccc(NC(=O)Nc2ccc([N+](=O)[O-])cc2)nc1 | 70* | 4 | 10 | -28 | 1 | -91
O=C(O)c1ccc(S(=O)(=O)NCC2CCCCC2)cc1 | nt | -1 | 3 | 8 | -3 | 10
CCn1ccnc1CN(C)C(=O)C1CCC(=O)N(Cc2cccc(C(F)(F)F)c2)C1 (centres undefined) | nt | 1 | 14 | -2 | -3 | 0
O=C(COC(=O)CNC(=O)C1CCCCC1)Nc1ccccc1OC(F)F | nt | -2 | 7 | -13 | 0 | 6
COc1ccc(CCNC(=O)CCNC(=O)c2ccccc2Cl)cc1 | nt | 0 | 14 | 0 | -1 | 5
Cc1c(C(=O)Nc2ccc3c4c(cccc24)CC3)cccc1[N+](=O)[O-] | 17 | -1 | -2 | 1 | 1 | -21
CCOC(=O)c1sc(NC(=O)CSc2n[nH]c(-c3ccc(Cl)cc3Cl)n2)c(C#N)c1C | 75* | -3 | -8 | 12 | 0 | -22
CC1C/C(=C\c2cccnc2)C(=O)/C(=C/c2cccnc2)C1 (centres undefined) | 102* | nt | nt | -6 | nt | nt
CCN1CCN(Cc2ccc(NC(=O)c3ccc(C)c(NC(=O)c4nccnc4N)c3)cc2C(F)(F)F)CC1 | 79* | -2 | 7 | 37 | -1 | 14
CN(C)CCN1C(=O)c2cccc3cc([N+](=O)[O-])cc(c23)C1=O | nt | nt | nt | 69* | nt | nt
CCS(=O)(=O)c1nc(S(=O)(=O)c2ccc(C)cc2)c(N2CCN(C)CC2)s1 | nt | -1 | 18 | 11 | 1 | -9
CCOc1ccc(S(=O)(=O)/N=C(/Nc2ccc(OC)cc2)c2ccccc2)cc1 | nt | 0 | 6 | -4 | -4 | 2
Cc1ccc(-c2nnn(CC(=O)N(Cc3cccs3)C(C(=O)NC(C)(C)C)c3ccc(C)o3)n2)o1 (centres undefined) | 76* | 2 | -3 | 8 | -2 | 4
CCN(CC)c1cccc(OC2=NS(=O)(=O)c3ccccc32)c1 | 81* | -3 | 0 | 7 | 0 | 7
Cc1[nH]c2nc3ccccc3n2c(=O)c1CCC(C)C | nt | 3 | 2 | -21 | -2 | 1
COc1cccc(-c2nc(N3CC(C)CC(C)C3)c3ccccc3n2)c1O (centres undefined) | 76* | 3 | -13 | 23 | 46* | 3
Cc1ccc(C(=O)C2=C(O)C(=O)N(c3ncccn3)C2c2ccccc2F)o1 (centres undefined) | nt | 3 | 14 | -22 | -4 | 18
Cc1cc(O)ccc1N/C=C(\C#N)c1nc2ccccc2o1 | 73* | 4 | -24 | 3 | 13 | -12
COc1ccc(NC(=O)CSc2nc(C)c3c(c2C#N)CCCC3)cc1 | 17 | -2 | 11 | 4 | -2 | -10
COc1cc(/C=N/N=C(/N)c2nonc2N)cc(Br)c1OCc1cccc(C)c1 | 71* | 2 | 3 | 8 | 4 | 8
CC(C)[C@H](NC(=O)c1ccccc1)C(=O)OCC(=O)c1ccc2c(c1)NC(=O)CO2 | 23 | 3 | -2 | -8 | -4 | 19
Cc1ccc(C)n1-n1c(C)nc2sc3c(c2c1=O)CCCCC3 | 79* | -1 | 8 | 0 | -5 | 18
COc1cc(-c2nc3ccc4ccccc4c3c3c2CCC3)ccc1O | 86* | 3 | -21 | -15 | 1 | -11
CSc1ncccc1C(=O)OCC(=O)NC(N)=O | 45 | 0 | -15 | -6 | -1 | -6
SMILES | CHOP inh | CHOP UPR activ | Jurkat NFkB inh | Gli-Sufu antag | UPR XBP1 act | 697 NFkB inh
Cc1noc(C)c1COc1ccc(C(=O)NCc2cccs2)cc1 | nt | 0 | 10 | 9 | -3 | 14
O=C(Cn1cnc2sc(-c3ccccc3)cc2c1=O)NCCc1ccccc1 | 73* | -1 | -15 | -7 | 0 | -33
COc1cc(CN2CC(=O)N(c3ccccc3Cl)C2=S)cc(OC)c1OC | nt | 2 | 3 | 62* | 0 | -5
O=S(=O)(N1CCCCC1)N1CCN(CC(O)COc2ccc3cc(Br)ccc3c2)CC1 (centres undefined) | 87* | 0 | 13 | 18 | 0 | 12
CCOc1ccc(C2CC(=O)c3c([nH]c(C(=O)OC)c3C)C2)cc1OC (centres undefined) | 37 | -1 | -6 | 9 | 0 | 16
COc1ccc(-c2nnc(SCC(=O)Nc3cccc(Cl)c3)o2)cc1 | 89* | -5 | -139 | -32 | 2 | -18
CCN(CC)S(=O)(=O)c1ccc(Cl)c(NC(=O)c2cc(Cl)cc(Cl)c2)c1 | 89* | 8 | 0 | -2 | 3 | 20
Cc1cc(C)c(C)c(S(=O)(=O)NCC(=O)Nc2sc3c(c2C(N)=O)CCCC3)c1C | 95* | 2 | -18 | 0 | -3 | -20
CCOc1ccccc1NC(=O)Cn1nnc(C(=O)Nc2ccccc2Cl)c1N | 73* | 4 | 1 | 29 | -2 | -19
CC(=O)OCCN1C(=O)c2cccc3cc([N+](=O)[O-])cc(c23)C1=O | nt | 0 | 4 | nt | -4 | 5
COc1cc(OC)cc(-c2c(-c3cccs3)c3cc(-c4ccc(C(N)=O)cc4)ccc3n2C)c1 | nt | 3 | 16 | 15 | 9 | 0
Cc1ccc(NC2=CC(=O)C(=O)c3ccccc32)cc1 | 12 | 45* | -48 | 12 | 17 | -48
CC(C)(C)c1cc(C2COC(=O)COCCOCC(=O)OCCOCCO2)cc(C(C)(C)C)c1O (centres undefined) | nt | nt | nt | -4 | nt | nt
CCC(C)Sc1nc2c(c(=O)[nH]1)C(c1cccs1)C1=C(CCCC1=O)N2 (centres undefined) | 82* | -1 | 5 | 3 | 1 | 28
NS(=O)(=O)c1ccc(NC(=O)COC(=O)c2ccc(S(=O)(=O)N3CCOCC3)cc2)cc1 | nt | 0 | 10 | 6 | 1 | -6
O=C(OCCOc1cccc(Cl)c1)c1cc(S(=O)(=O)N2CCOCC2)ccc1F | nt | 3 | 7 | 2 | -4 | 5
Cc1ccc(NC(=O)c2cc(-c3ccco3)on2)cc1 | 2 | 6 | -11 | -10 | 5 | 22
COc1cccc(NC(=S)N(CCc2nc3cc(C)c(C)cc3[nH]2)Cc2cccnc2)c1 | 23 | 2 | -9 | 0 | 2 | 8
COc1cc(OC)cc(C(=O)/C=C2\Sc3ccccc3N2C)c1 | -11 | 7 | -33 | -15 | 0 | -18
COC(=O)C(COC(=O)c1c(F)cccc1F)NC(=O)c1c(F)cccc1F (centres undefined) | nt | -1 | 6 | 7 | -5 | 0
CCOC(=O)c1c(C)[nH]c(C(=O)OCC(=O)Nc2ccc(OC)c(Cl)c2)c1C | 87* | -2 | 12 | 7 | 1 | 3
